Measured values as given in ChEMBL document CHEMBL4368909, “Identification of Dihydrofuro[3,4- d]pyrimidine Derivatives as Novel HIV-1 Non-Nucleoside Reverse Transcriptase Inhibitors with Promising Antiviral Activities and Desirable Physicochemical Properties” (J Med Chem, 2019).
≈ marks a conversion by molar mass, not a printed value.

Assays:
[1] = system: Human immunodeficiency virus 1; assay: Antiviral activity against HIV1 harboring reverse transcriptase L100I mutant infected in human MT4 cells assessed as reduction in virus-induced cytopathic effect after 5 days by MTT assay; format: functional, organism-based; conditions: Human immunodeficiency virus 1, MT4, 120 h
[2] = system: Human immunodeficiency virus 1; assay: Antiviral activity against HIV1 harboring reverse transcriptase Y181C mutant infected in human MT4 cells assessed as reduction in virus-induced cytopathic effect after 5 days by MTT assay; format: functional, organism-based; conditions: Human immunodeficiency virus 1, MT4, 120 h
[3] = system: Human immunodeficiency virus 1; assay: Antiviral activity against HIV1 harboring reverse transcriptase Y188L mutant infected in human MT4 cells assessed as reduction in virus-induced cytopathic effect after 5 days by MTT assay; format: functional, organism-based; conditions: Human immunodeficiency virus 1, MT4, 120 h
[4] = system: Human immunodeficiency virus 1; assay: Resistance factor, ratio of EC50 for HIV1 harboring reverse transcriptase L100I mutant to EC50 for wild type HIV1; format: functional
In short: (§1)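 The resistance factor is the EC50 against the mutant strain divided by the EC50 against wild-type HIV-1. Both were measured in MT-4 cells by MTT read-out of protection from virus-induced cytopathicity.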

[5] = system: Human immunodeficiency virus 1; assay: Resistance factor, ratio of EC50 for HIV1 harboring reverse transcriptase K103N mutant to EC50 for wild type HIV1; format: functional; in short: as §1
[6] = system: Human immunodeficiency virus 1; assay: Resistance factor, ratio of EC50 for HIV1 harboring reverse transcriptase Y181C mutant to EC50 for wild type HIV1; format: functional; in short: as §1
[7] = system: Human immunodeficiency virus 1; assay: Resistance factor, ratio of EC50 for HIV1 harboring reverse transcriptase E138K mutant to EC50 for wild type HIV1; format: functional; in short: as §1
[8] = system: Human immunodeficiency virus 1; assay: Resistance factor, ratio of EC50 for HIV1 harboring reverse transcriptase F227L/V106A double mutant to EC50 for wild type HIV1; format: functional; in short: as §1
[9] = biological target: Human immunodeficiency virus type 1 reverse transcriptase (Human immunodeficiency virus 1, UniProt Q72547); assay: Inhibition of recombinant HIV1 reverse transcriptase using (DIG)-dUTP and biotin-labeled dNTPs as substrate after 1 hr by ELISA
[10] = Aqueous solubility of the compound at pH at 7 by HPLC analysis; format: physicochemical; conditions: buffer, pH 7
In short: (§2)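 Aqueous solubility read by HPLC in buffer at pH 2.0, 7.0 or 7.4.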

[11] = Aqueous solubility of the compound at pH at 2 by HPLC analysis; format: physicochemical; conditions: buffer, pH 2; in short: as §2
Cytochrome P450 1A2 = biological target: T1, Cytochrome P450 1A2 (Homo sapiens, UniProt P05177); assay: Inhibition of CYP1A2 in human liver microsomes using phenacetin as substrate after 10 mins in presence of NADPH; format: ADME
T1 sequence (P05177 whole entry): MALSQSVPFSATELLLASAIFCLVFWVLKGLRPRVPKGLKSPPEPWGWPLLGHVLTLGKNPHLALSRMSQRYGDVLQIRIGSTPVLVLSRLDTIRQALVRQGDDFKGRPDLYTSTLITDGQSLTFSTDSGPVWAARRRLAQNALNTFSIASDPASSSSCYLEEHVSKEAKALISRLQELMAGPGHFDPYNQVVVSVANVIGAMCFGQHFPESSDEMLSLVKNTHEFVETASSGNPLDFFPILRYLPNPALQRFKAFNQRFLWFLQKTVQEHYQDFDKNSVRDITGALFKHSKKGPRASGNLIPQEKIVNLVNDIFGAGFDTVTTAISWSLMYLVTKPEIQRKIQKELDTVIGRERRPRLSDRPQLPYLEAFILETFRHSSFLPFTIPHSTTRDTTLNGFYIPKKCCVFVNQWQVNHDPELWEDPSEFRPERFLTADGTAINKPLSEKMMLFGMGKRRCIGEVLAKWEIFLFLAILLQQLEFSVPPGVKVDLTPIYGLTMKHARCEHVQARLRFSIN

Cytochrome P450 2C9 = Cytochrome P450 2C9 (Homo sapiens, UniProt P11712); assay: Inhibition of CYP2C9 in human liver microsomes using diclofenac as substrate after 10 mins in presence of NADPH; format: ADME
Chain of Cytochrome P450 2C9 (P11712 whole entry): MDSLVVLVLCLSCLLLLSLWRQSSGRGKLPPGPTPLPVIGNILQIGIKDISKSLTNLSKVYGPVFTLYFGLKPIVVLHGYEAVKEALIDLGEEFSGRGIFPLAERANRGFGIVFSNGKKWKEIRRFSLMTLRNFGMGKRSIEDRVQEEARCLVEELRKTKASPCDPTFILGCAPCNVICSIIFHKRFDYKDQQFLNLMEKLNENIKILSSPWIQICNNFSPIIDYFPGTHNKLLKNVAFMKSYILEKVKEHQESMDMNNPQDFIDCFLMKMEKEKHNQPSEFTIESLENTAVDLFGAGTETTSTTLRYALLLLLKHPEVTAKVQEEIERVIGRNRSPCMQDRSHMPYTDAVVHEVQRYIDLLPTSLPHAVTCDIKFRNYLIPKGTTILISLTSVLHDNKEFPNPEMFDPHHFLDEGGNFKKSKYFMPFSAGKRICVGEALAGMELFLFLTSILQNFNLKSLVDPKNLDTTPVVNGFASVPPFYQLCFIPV

Cytochrome P450 2C19 = Cytochrome P450 2C19 (Homo sapiens, UniProt P33261); assay: Inhibition of CYP2C19 in human liver microsomes using S-mephenytoin as substrate after 10 mins in presence of NADPH; format: ADME
Chain of Cytochrome P450 2C19 (P33261 whole entry): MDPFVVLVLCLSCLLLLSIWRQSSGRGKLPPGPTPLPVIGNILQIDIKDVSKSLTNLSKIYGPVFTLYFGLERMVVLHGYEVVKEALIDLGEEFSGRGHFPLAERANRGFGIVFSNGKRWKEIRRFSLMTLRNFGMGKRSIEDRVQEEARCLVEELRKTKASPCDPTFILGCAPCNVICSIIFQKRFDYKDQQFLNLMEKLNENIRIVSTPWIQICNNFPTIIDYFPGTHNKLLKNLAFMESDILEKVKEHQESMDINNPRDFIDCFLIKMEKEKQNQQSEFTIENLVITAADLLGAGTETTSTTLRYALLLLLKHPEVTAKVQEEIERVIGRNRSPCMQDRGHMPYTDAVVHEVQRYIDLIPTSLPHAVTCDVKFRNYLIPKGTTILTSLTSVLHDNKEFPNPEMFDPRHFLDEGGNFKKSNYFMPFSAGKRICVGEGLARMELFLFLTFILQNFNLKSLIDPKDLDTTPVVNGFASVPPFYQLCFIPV

Cytochrome P450 2D6 = Cytochrome P450 2D6 (Homo sapiens, UniProt P10635); assay: Inhibition of CYP2D6 in human liver microsomes using dextromethorphan as substrate after 10 mins in presence of NADPH; format: ADME
Chain of Cytochrome P450 2D6 (P10635 whole entry): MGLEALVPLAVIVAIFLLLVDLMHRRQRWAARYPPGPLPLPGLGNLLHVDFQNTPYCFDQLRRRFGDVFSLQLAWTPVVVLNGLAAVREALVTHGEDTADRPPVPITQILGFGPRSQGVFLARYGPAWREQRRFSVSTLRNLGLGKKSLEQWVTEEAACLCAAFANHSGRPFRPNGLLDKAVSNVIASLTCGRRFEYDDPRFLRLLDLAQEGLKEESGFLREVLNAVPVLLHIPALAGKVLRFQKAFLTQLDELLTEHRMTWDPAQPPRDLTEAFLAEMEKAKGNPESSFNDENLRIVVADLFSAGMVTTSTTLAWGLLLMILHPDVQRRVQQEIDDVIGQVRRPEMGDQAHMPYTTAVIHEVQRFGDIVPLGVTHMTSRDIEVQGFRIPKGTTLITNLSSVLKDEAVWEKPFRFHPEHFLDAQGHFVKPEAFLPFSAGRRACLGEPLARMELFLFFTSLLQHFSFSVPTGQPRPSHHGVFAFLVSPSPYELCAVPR

Cytochrome P450 3A4 = Cytochrome P450 3A4 (Homo sapiens, UniProt P08684); assay: Inhibition of CYP3A4 in human liver microsomes using midazolam as substrate after 10 mins in presence of NADPH; format: ADME
Chain of Cytochrome P450 3A4 (P08684 whole entry): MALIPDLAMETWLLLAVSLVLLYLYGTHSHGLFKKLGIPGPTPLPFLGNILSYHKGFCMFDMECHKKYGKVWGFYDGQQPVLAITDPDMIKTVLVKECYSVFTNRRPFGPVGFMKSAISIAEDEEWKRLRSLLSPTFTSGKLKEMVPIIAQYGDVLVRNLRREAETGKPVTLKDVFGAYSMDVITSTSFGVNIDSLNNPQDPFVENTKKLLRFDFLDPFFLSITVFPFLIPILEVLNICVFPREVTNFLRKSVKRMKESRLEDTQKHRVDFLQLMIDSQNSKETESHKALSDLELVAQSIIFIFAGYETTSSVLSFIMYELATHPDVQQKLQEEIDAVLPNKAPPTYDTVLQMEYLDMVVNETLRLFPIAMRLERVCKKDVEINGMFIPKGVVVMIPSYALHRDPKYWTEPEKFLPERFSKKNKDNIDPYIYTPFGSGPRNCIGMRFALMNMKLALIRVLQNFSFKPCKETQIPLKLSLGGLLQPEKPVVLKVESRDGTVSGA

[12] = Protein binding in human plasma at 2 uM after 5 hrs by LC/MS analysis; format: ADME, cell-free; conditions: read-out: PPB (converted)
[13] = Protein binding in human plasma assessed as recovery rate at 2 uM after 5 hrs by LC/MS analysis; format: ADME, cell-free
[14] = Half life in Wistar rat at 2 mg/kg, iv by LC-MS/MS analysis; format: ADME, organism-based; conditions: in vivo
In short: (§3)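 Male/unspecified Wistar rats given one dose, 2 mg/kg intravenously or 20 mg/kg orally; plasma concentration–time profiles followed; PK parameters reported as mean ± SD, n = 5.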

[15] = Half life in Wistar rat at 20 mg/kg, po by LC-MS/MS analysis; format: ADME, organism-based; conditions: in vivo; in short: as §3
[16] = Tmax in Wistar rat at 20 mg/kg, po by LC-MS/MS analysis; format: ADME, organism-based; conditions: in vivo; in short: as §3
[17] = AUCt in Wistar rat at 2 mg/kg, iv by LC-MS/MS analysis; format: ADME, organism-based; conditions: in vivo; in short: as §3
[18] = AUCt in Wistar rat at 20 mg/kg, po by LC-MS/MS analysis; format: ADME, organism-based; conditions: in vivo; in short: as §3
[19] = AUC (0 to infinity) in Wistar rat at 2 mg/kg, iv by LC-MS/MS analysis; format: ADME, organism-based; parameters: dose 2 mg/kg, time infinity, route intravenous; conditions: in vivo; in short: as §3
[20] = AUC (0 to infinity) in Wistar rat at 20 mg/kg, po by LC-MS/MS analysis; format: ADME, organism-based; parameters: dose 20 mg/kg, route oral, time infinity; conditions: in vivo; in short: as §3
[21] = Oral bioavailability in Wistar rat at 20 mg/kg by LC-MS/MS analysis; format: ADME, organism-based; conditions: in vivo; in short: as §3
[22] = Acute toxicity in Kunming mouse assessed as mortality at 800 mg/kg, po measured after 2 weeks; format: organism-based; conditions: in vivo, 336 h
In short: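 Kunming mice received a single intragastric dose of 800 mg/kg. Deaths and behaviour were observed over 2 weeks and compared with a control group.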

[23] = Sub-acute toxicity in Kunming mouse assessed as behavior abnormalities at 50 mg/kg/day, po administered for 2 weeks by hematoxylin and eosin staining-based assay; format: organism-based; conditions: in vivo, 336 h
In short: (§4)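 Mice were dosed orally at 50 mg/kg/day for 2 weeks and observed for behavioural abnormalities during treatment. Organs were then examined by hematoxylin–eosin staining.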

[24] = Sub-acute toxicity in Kunming mouse assessed as effect on liver at 50 mg/kg/day, po administered for 2 weeks by hematoxylin and eosin staining-based assay; format: organism-based; conditions: in vivo, 336 h; in short: as §4
[25] = Sub-acute toxicity in Kunming mouse assessed as effect on spleen at 50 mg/kg/day, po administered for 2 weeks by hematoxylin and eosin staining-based assay; format: organism-based; conditions: in vivo, 336 h; in short: as §4
[26] = Sub-acute toxicity in Kunming mouse assessed as effect on kidneys at 50 mg/kg/day, po administered for 2 weeks by hematoxylin and eosin staining-based assay; format: organism-based; conditions: in vivo, 336 h; in short: as §4
[27] = system: Human immunodeficiency virus 2; assay: Antiviral activity against HIV2 ROD infected in human MT4 cells assessed as reduction in virus-induced cytopathic effect after 5 days by MTT assay; conditions: Human immunodeficiency virus 2, ISOLATE ROD, MT4, 120 h

## Cc1cc(C#N)cc(C)c1Oc1nc(NC2CCN(Cc3ccc(C(N)=O)cc3)CC2)nc2c1COC2
[1]
  EC50: 0.0024 µM
[2]
  EC50: 0.0044 µM
[3]
  EC50: 0.0084 µM
[4]
  Ratio EC50: 1.5
[5]
  Ratio EC50: 0.6
[6]
  Ratio EC50: 2.8
[7]
  Ratio EC50: 4.4
[8]
  Ratio EC50: 11.9
[9]
  IC50: 0.051 µM
[10]
  solubility: 13.3 µg/mL (≈ 26.7 µM)
[11]
  solubility: 198 µg/mL (≈ 397 µM)
Cytochrome P450 1A2
  IC50: > 50 µM
Cytochrome P450 2C9
  IC50: 46.6 µM
Cytochrome P450 2C19
  IC50: > 50 µM
Cytochrome P450 2D6
  IC50: > 50 µM
Cytochrome P450 3A4
  IC50: > 50 µM
[12]
  fraction unbound at 5 h, 2 µM: 0.07
[13]
  Drug recovery: 86.3%
[14]
  half-life: 1.09 h
[15]
  half-life: 11.1 h
[16]
  Tmax: 1.33 h
[17]
  AUC(0-t): 500 ng·h/mL
[18]
  AUC(0-t): 1550 ng·h/mL
[19]
  AUC(0-inf): 543 ng·h/mL
[20]
  AUC(0-inf): 1660 ng·h/mL
[21]
  F: 30.96%
[22]
  Activity: Non-Toxic
[23]
  Activity: Non-Toxic
[24]
  Activity: Non-Toxic
[25]
  Activity: Non-Toxic
[26]
  Activity: Non-Toxic
[27]
  EC50: 12.7 µM
